This is an account of results in ChEMBL document CHEMBL2163226, “Discovery of novel N-phenylphenoxyacetamide derivatives as EthR inhibitors and ethionamide boosters by combining high-throughput screening and synthesis” (J Med Chem, 2012).

In experiment [1] the target is HTH-type transcriptional regulator EthR (Mycobacterium smegmatis (strain ATCC 700084 / mc(2)155)) (UniProt A0R666). Nature of the experiment: Binding affinity to Mycobacterium smegmatis mc2 155 EthR assessed as protein thermal unfolding at 20 uM by SYPRO Orange dye based thermal shift assay. The note with it: Mycolicibacterium smegmatis MC2 155. Summed up: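 Purified EthR (10 μM final) was mixed with 20 μM ligand, 2.5× SYPRO Orange and 1% DMSO in EthR buffer. Samples were heated from 37 to 85 °C at 0.04 °C/s in a qPCR instrument, with fluorescence read at Ex/Em 465/510 nm. Tm was taken as the sigmoid inflection, and ΔTm as holo minus apo Tm. Values are the mean of two experiments.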
HTH-type transcriptional regulator EthR (Mycobacterium smegmatis (strain ATCC 700084 / mc(2)155)), sequence (A0R666 whole entry): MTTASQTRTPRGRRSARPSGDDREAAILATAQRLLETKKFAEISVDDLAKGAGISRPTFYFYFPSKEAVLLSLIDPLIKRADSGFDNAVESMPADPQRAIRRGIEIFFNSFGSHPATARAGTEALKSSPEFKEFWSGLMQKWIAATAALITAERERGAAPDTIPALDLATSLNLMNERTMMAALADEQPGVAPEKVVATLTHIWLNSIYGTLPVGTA

The target of experiment [2] is HTH-type transcriptional regulator EthR (Mycobacterium tuberculosis) (UniProt P9WMC1). Nature of the experiment: Inhibition of EthR in Mycobacterium tuberculosis H37Rv-GFP infected in mouse Raw 264.7 cells assessed as boosting of 0.1 uM ethionamide-induced microbial growth inhibition at 10 uM by automated fluorescent confocal microscopy. The experiment is classed as cell-based.
HTH-type transcriptional regulator EthR (Mycobacterium tuberculosis), sequence (P9WMC1 whole entry): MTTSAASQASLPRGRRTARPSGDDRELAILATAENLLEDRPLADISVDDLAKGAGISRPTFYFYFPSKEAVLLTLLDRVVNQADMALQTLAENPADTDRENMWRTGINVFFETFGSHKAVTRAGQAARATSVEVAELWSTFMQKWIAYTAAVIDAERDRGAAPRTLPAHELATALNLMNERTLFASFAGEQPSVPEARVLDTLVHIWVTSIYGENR

Experiment [3] deals with HTH-type transcriptional regulator EthR (Mycobacterium smegmatis (strain ATCC 700084 / mc(2)155), UniProt A0R666). Nature of the experiment: Inhibition at EthR in Mycobacterium smegmatis mc2 155 assessed as reactivation of beta-glucuronidase activity measured over 48 hrs by Spectrophotometry. On the set-up: species or system Mycolicibacterium smegmatis MC2 155. A digest of the protocol: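 The reporter was M. smegmatis mc²155 carrying P1 (single-copy, hsp60-driven ethR overexpression) and P2 (uidA under the ethA promoter/operator). Culture at OD600 0.2 was mixed with MUG and compound in 10% DMSO solution. MU fluorescence (ex 390/[…]) was read at 0, 24 and 48 h at 37 °C. IC50 came from dose–response; the P2-only strain served as positive control.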
HTH-type transcriptional regulator EthR (Mycobacterium smegmatis (strain ATCC 700084 / mc(2)155), UniProt A0R666), sequence (A0R666 whole entry): as the sequence (A0R666 whole entry) above

Experiment [4] concerns Mycobacterium tuberculosis. Nature of the experiment: Antituberculosis activity against Mycobacterium tuberculosis H37Rv-GFP infected in mouse Raw 264.7 cells assessed as microbial growth inhibition at 10 uM by automated fluorescent confocal microscopy. Format: functional, organism-based. Summed up:
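Raw264.7 macrophages were infected with H37Rv-GFP (MOI 1:1, 2 h, 37 °C, shaking). Extracellular bacilli were killed with 20 μM amikacin for 1 h, then infected cells were incubated with compound at 10 μM alone for 5 days (37 °C, 5% CO2). After SYTO 60 staining, confocal imaging (488/635 nm) gave the percentage of infected cells; values are the average of two replicates.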

Molecules are shown by their SMILES. Active and inactive are the calls of the source. The calls are words filed in the database; no cut-off is given here.

Take `Oc1ccc(C(F)(F)F)cc1`: the inhibition result in experiment [1] is “Active”. The ΔTm is the shift of the melting midpoint relative to a reference. With `COc1cccc(OCC(=O)Nc2ccc(Cl)cc2)c1`, the shift in melting temperature (ΔTm) in experiment [1] is 6.1 °C. Moreover, the growth inhibition (GI) in experiment [2] was found to be 92.6%. Taken in the same sequence, the figures for `COc1cccc(NC(=O)COc2ccc(C(F)(F)F)cc2)c1` were 5 °C and -1.5%.

Turning to `O=C(COc1ccc(-c2ccccc2)cc1)Nc1ccc2c(c1)OCO2`, in experiment [1], the ΔTm came to 7 °C. In addition, the growth inhibition (GI) in experiment [2] is -3%. The IC50 is the midpoint of a concentration-inhibition curve. Take `O=C(COc1ccc(Cl)cc1Cl)Nc1ccc2nc3n(c(=O)c2c1)CCCC3`: in experiment [3], the IC50 was under 10 µM. Consider `O=C(COc1ccc(F)c(F)c1)Nc1ccc(Oc2ccccc2)cc1`, for which the ΔTm in experiment [1] is 5.7 °C. In experiment [2], the growth inhibition (GI) was -13.5%. For `O=C(COc1cccc(Oc2ccccc2)c1)Nc1ccc(Cl)c(Cl)c1`, in that order: 8.9 °C and -1.6%. As for `Cc1ccc(OCC(=O)Nc2ccc(-c3nc4ncccc4o3)cc2)c(C)c1`, the concentration for half-maximal inhibition (IC50) in experiment [3] is under 10 µM.

Consider `Cc1ccc2cc(NC(=O)CCl)ccc2n1`, for which the inhibition entry in experiment [1] is “Active”. On the same count and under the same terms, under `COc1cccc(O)c1` stands “Active”. Consider `O=C(COc1cccc(Oc2ccccc2)c1)Nc1ccccc1`, for which the thermal shift (ΔTm) in experiment [1] came to 6.1 °C. Further, the growth inhibition (GI) in experiment [2] is 2.2%.

On to `CN(C(=O)CCl)c1ccccc1`, for which the inhibition entry in experiment [1] was “Active”. `COc1cccc(SCC(=O)Nc2ccc(-c3nc4ccccc4s3)cc2)c1`: in experiment [1], the thermal shift (ΔTm) was 6.2 °C. Turning to `O=C(CCl)N(Cc1ccccc1)c1ccccc1`, the inhibition result in experiment [1] was “inactive”. As for `O=C(COc1ccc(Cl)cc1)Nc1ccc(Cl)c(Cl)c1`, the ΔTm in experiment [1] was 6.9 °C. Moreover, the growth inhibition (GI) in experiment [2] was -17.9%. Taken in the same sequence, the figures for `N#Cc1cccc(OCC(=O)Nc2ccc(-c3nc4ccccc4s3)cc2)c1` were 8.1 °C and 53.4%. Turning to `O=C(COc1ccc(C(F)(F)F)cc1)Nc1ccc(Cl)c(Cl)c1`, the ΔTm in experiment [1] was 8.1 °C. The growth inhibition (GI) in experiment [2] is -8.4%.

For the compound `O=C(CCl)N(c1ccccc1)C1CCCCC1`, the inhibition entry in experiment [1] was “inactive”.

In the case of `O=C(CCl)Nc1ccc2c(c1)OCO2`, the inhibition result in experiment [1] is “Active”. Consider `COc1ccc(NC(=O)CCl)cc1`, for which the inhibition entry in experiment [1] was “Active”.

As to `N#Cc1cccc(NC(=O)COc2cccc(Oc3ccccc3)c2)c1`, the ΔTm in experiment [1] was found to be 5.7 °C. For the same compound, the growth inhibition (GI) in experiment [2] was -7.2%. Taken in the same sequence, the figures for `COc1cccc(OCC(=O)Nc2ccc(Oc3ccccc3)cc2)c1` were 6.7 °C and -17.5%. For `O=C(CCl)Nc1ccc(Oc2ccccc2)cc1`, the inhibition entry in experiment [1] is “Active”. With `O=C(CCl)Nc1ccccc1`, in experiment [1], the inhibition result is “Active”. The same measure, in the same setting: the same measure for `CCOc1ccc(NC(=O)CCl)c(Oc2ccccc2)c1`: “inactive”. On to `Cc1ccc2cc(NC(=O)COc3ccccc3F)ccc2n1`, for which the thermal shift (ΔTm) in experiment [1] is 5.1 °C. For the same compound, in experiment [2], the growth inhibition (GI) was 83.2%.

As for `N#Cc1ccc(NC(=O)COc2cccc(Oc3ccccc3)c2)cc1`, the ΔTm in experiment [1] amounted to 6.7 °C. Besides, the growth inhibition (GI) in experiment [2] is -8.9%.

For `Oc1cccc(Oc2ccccc2)c1`, the inhibition entry in experiment [1] is “Active”.

With `COc1cccc(OCC(=O)Nc2ccc(-c3ccccc3)cc2)c1`, in experiment [1], the shift in melting temperature (ΔTm) was found to be 7 °C. Besides, the growth inhibition (GI) in experiment [2] was -2.9%. As to `COc1ccc(OCC(=O)Nc2ccc(Cl)c(Cl)c2)cc1`, the shift in melting temperature (ΔTm) in experiment [1] turned out to be 6.1 °C. Besides, the growth inhibition (GI) in experiment [2] is -0.6%.

Take `COc1cccc(OCC(=O)Nc2ccc3nc(C)ccc3c2)c1`: the ΔTm in experiment [1] was 6.6 °C. Besides, the growth inhibition (GI) in experiment [2] was 6.5%.

As to `COc1cccc(OCC(=O)Nc2ccc(Cl)c(Cl)c2)c1`, the shift in melting temperature (ΔTm) in experiment [1] is 6.8 °C. The growth inhibition (GI) in experiment [2] stood at 26.7%. On to `COc1cccc(OCC(=O)Nc2ccc(-c3nc4ccccc4s3)cc2)c1`, for which, in experiment [1], the ΔTm came to 9.9 °C. Moreover, in experiment [4], the “growth inhibition (GI)” value is “inactive”. In experiment [2], the growth inhibition (GI) worked out at 67.6%. In the case of `COc1ccccc1NC(=O)CCl`, the inhibition result in experiment [1] was “inactive”. On the same count and under the same terms, under `O=C(CCl)Nc1ccccc1-c1ccccc1` stands “inactive”. For `Cc1ccc(OCC(=O)Nc2ccc(Cl)c(Cl)c2)cc1`, in experiment [1], the ΔTm was determined as 6.8 °C. Further, the growth inhibition (GI) in experiment [2] is -10.4%. As to `O=C(COc1ccc(F)c(F)c1)Nc1ccc(C(F)(F)F)cc1`, in experiment [1], the ΔTm turned out to be 5.6 °C. Also, in experiment [2], the growth inhibition (GI) was -12.5%.

For the compound `O=C(CCl)N1CCCc2ccccc21`, the inhibition result in experiment [1] was “Active”. For `O=C(COc1ccc(Cl)c(Cl)c1)Nc1ccc(C(F)(F)F)cc1`, in experiment [1], the ΔTm was 7.5 °C. Also, the growth inhibition (GI) in experiment [2] is -5.4%. Regarding `Cc1ccc(-n2nc3ccc(NC(=O)COc4ccccc4C)cc3n2)cc1`, the IC50 in experiment [3] was found to be 2.9 µM. For the same compound, the ΔTm in experiment [1] amounted to 6.4 °C. For the same compound, the growth inhibition (GI) in experiment [2] was determined as 10.9%. On to `O=C(COc1cccc(Oc2ccccc2)c1)Nc1ccc2c(c1)OCO2`, for which the ΔTm in experiment [1] came to 8.2 °C. In experiment [2], the growth inhibition (GI) turned out to be 5.7%. For `O=C(COc1ccc(C(F)(F)F)cc1)Nc1ccc2c(c1)OCO2`, in that order: 6.2 °C and 1.4%. As for `O=C(CCl)Nc1ccc(Cl)c(Cl)c1`, the inhibition result in experiment [1] is “Active”.

`O=C(CCl)Nc1ccc(-c2nc3ccccc3s2)cc1`: the inhibition entry in experiment [1] was “Active”. As for `COc1ccc(N(C)C(=O)CCl)cc1`, the inhibition entry in experiment [1] is “Active”.
